Calls of active or inactive are those of the source. The rule behind the calls is not given here.
Test system: Microglia
Assay: Antiinflammatory activity against rat microglial assessed as inhibition of LPS-induced nitrite production at 30 uM administered 1 hr before LPS challenge measured after 24 hrs by Griess reaction
Format: functional
Outline: (§1)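 Rat microglia shaken off 15-day mixed glial cultures and kept in HAMS/DMEM (1:1) with 10% FBS plus 10 ng/ml GM-CSF; purity >98% by OX42 staining. Cells were pretreated with compound for 1 h, then given LPS for 24 h. Nitrite in the medium was measured by Griess reaction. Means ± SD of three independent experiments.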

SMILES | Activity
Cc1cccc2c(=O)n(-c3ccccc3Br)c(=S)[nH]c12 | Active
S=c1[nH]c2ccccc2c(=S)n1-c1ccccc1 | Active
O=c1c2ccccc2[nH]c(=S)n1-c1ccccc1 | Active

Test system: Astrocyte
Assay: Antiinflammatory activity against P2 rat astrocytes assessed as inhibition of LPS-induced nitrite production at 30 uM administered 1 hr before LPS challenge measured after 24 hrs by Griess reaction
Format: functional, cell-based
Outline: (§2)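 Astrocytes from neonatal (P2) rat cortex, grown in HAMS/DMEM (1:1) with 10% FBS, shaken to remove microglia and oligodendrocytes, then expanded. Cells were pretreated with compound for 1 h, then stimulated with LPS for 24 h. Nitrite in the medium was measured by Griess reaction. Means ± SD of three independent experiments.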

SMILES | Activity
Cc1cccc2c(=O)n(-c3ccccc3Br)c(=S)[nH]c12 | Active
S=c1[nH]c2ccccc2c(=S)n1-c1ccccc1 | Active
O=c1c2ccccc2[nH]c(=S)n1-c1ccccc1 | Active

Molecular target: T1, High affinity 3',5'-cyclic-AMP phosphodiesterase 7A (Homo sapiens, UniProt Q13946)
Assay: Inhibition of PDE7A assessed as hydrolysis of [3H]cAMP at 10 uM after 20 mins by scintillation proximity assay
Outline: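 PDE7A1 enzyme (0.02 units) incubated with 5 nCi [³H]cAMP plus inhibitor in kit assay buffer, 20 min at 30 °C. Scintillation binding beads (1 mg) then added to capture [³H]AMP, shaken 1 h at room temperature, settled 30 min, radioactivity counted.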

T1 sequence (Q13946 whole entry): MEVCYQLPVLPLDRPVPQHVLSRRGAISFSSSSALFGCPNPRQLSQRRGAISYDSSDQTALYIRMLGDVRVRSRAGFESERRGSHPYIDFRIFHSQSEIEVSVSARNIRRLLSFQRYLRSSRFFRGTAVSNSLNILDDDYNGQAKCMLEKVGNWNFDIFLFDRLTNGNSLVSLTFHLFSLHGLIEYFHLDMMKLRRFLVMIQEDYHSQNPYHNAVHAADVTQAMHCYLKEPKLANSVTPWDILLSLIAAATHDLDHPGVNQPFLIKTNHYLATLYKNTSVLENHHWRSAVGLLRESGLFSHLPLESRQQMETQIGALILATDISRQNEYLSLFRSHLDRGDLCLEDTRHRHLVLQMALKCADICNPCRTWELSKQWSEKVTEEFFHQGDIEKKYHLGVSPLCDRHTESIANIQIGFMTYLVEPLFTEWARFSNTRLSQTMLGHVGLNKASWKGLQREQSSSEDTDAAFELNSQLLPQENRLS

SMILES | inhibition [%]
COc1cc2[nH]c(=S)n(-c3cccnc3)c(=O)c2cc1OC | 19
COc1cc2[nH]c(=S)n(CCN3CCOCC3)c(=O)c2cc1OC | 17.9
COc1ccc(Cn2c(=O)[nH]c3ccccc3c2=O)cc1 | 9.3
COc1cc2[nH]c(=S)n(-c3ccccc3)c(=O)c2cc1OC | 13.2
O=c1c2ccccc2[nH]c(=S)n1CCN1CCOCC1 | 13.2
O=c1c2cccc(Cl)c2[nH]c(=S)n1-c1c(F)cccc1F | 74.9
O=c1c2ccccc2[nH]c(=S)n1-c1cccnc1 | 10
O=c1c2cccc(Cl)c2[nH]c(=S)n1-c1ccccc1Br | 63.4
Cc1cc(Br)c2[nH]c(=S)n(-c3ccccc3)c(=O)c2c1 | 4
COc1ccc(CCn2c(=O)[nH]c3ccccc3c2=O)cc1 | -7.2
O=c1[nH]c2ccccc2c(=O)n1-c1ccc(Br)cc1F | 2.5

Further lines, results first:

inhibition [%] | SMILES
-3.1 | O=c1c2cccnc2[nH]c(=S)n1-c1ccccc1
12.8 | O=c1c2cccnc2[nH]c(=S)n1-c1cccc(Br)c1
21.2 | O=c1c2ccccc2[nH]c(=S)n1CCN1CCCCC1
22.1 | COc1ccc(CCn2c(=O)[nH]c3cnccc3c2=O)cc1
12.7 | COc1cc2[nH]c(=S)n(CCN3CCCCC3)c(=O)c2cc1OC
-8.3 | COc1ccc(CCn2c(=O)[nH]c3ccc(Br)cc3c2=O)cc1
9.3 | O=c1c2ccncc2[nH]c(=S)n1-c1ccccc1
2.7 | O=c1c2ccncc2[nH]c(=S)n1-c1cccnc1
8 | COc1ccc(Cn2c(=O)[nH]c3ncccc3c2=O)cc1

Test system: Mus musculus
Assay: Neuroprotective effect against middle cerebral artery occlusion-induced focal cerebral ischemia in Swiss mouse stroke model assessed as reduction in infarct volume at 5 mg/kg after 15 mins (reference value: 15.4 +/- 1.1 %)
Format: functional
Design: scale not given: the % may be the effect or the level left

SMILES | Activity [%]
S=c1[nH]c2ccccc2c(=S)n1-c1ccccc1 | 10.8

Test system: Microglia
Assay: Antiinflammatory activity against rat microglial assessed as inhibition of LPS-induced nitrite production at 1 uM administered 1 hr before LPS challenge measured after 24 hrs by Griess reaction
Format: functional
Outline: as §1

SMILES | Activity
O=c1c2cccc(Cl)c2[nH]c(=S)n1-c1c(F)cccc1F | Active

Test system: Astrocyte
Assay: Antiinflammatory activity against P2 rat astrocytes assessed as inhibition of LPS-induced nitrite production at 10 uM administered 1 hr before LPS challenge measured after 24 hrs by Griess reaction
Format: functional, cell-based
Outline: as §2

SMILES | Activity
O=c1c2cccc(Cl)c2[nH]c(=S)n1-c1c(F)cccc1F | Active
O=c1c2cccc(Cl)c2[nH]c(=S)n1-c1ccccc1Br | Active

Molecular target: T1, High affinity 3',5'-cyclic-AMP phosphodiesterase 7A
Assay: Inhibition of PDE7A assessed as hydrolysis of [3H]cAMP after 20 mins by scintillation proximity assay
Outline: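 Purified PDE7A1 (0.02 units) was incubated with 5 nCi [3H]cAMP and inhibitor in kit assay buffer for 20 min at 30 °C. Scintillation beads binding [3H]AMP were added, shaken 1 h at room temperature and left to settle 30 min, then radioactivity was counted. IC50 came from a sigmoidal dose-response fit of radioactivity vs log concentration.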

SMILES | IC50 [µM]
O=c1c2cccc(Cl)c2[nH]c(=S)n1-c1c(F)cccc1F | 6.1
O=c1c2cccc(Cl)c2[nH]c(=S)n1-c1ccccc1Br | 1.8

Test system: Microglia
Assay: Antiinflammatory activity against rat microglial assessed as inhibition of LPS-induced nitrite production at 10 uM administered 1 hr before LPS challenge measured after 24 hrs by Griess reaction
Format: functional
Outline: as §1

SMILES | Activity
O=c1c2cccc(Cl)c2[nH]c(=S)n1-c1ccccc1Br | Active

Test system: not listed separately
Assay: Permeability of the compound after 2.5 hrs by PAMPA-BBB assay

SMILES | Papp at 2.5 h [×10⁻⁶ cm/s]
CN(C)CCCN1c2ccccc2Sc2ccccc21 [PROMAZINE] | 7.7
Cc1cccc2c(=O)n(-c3ccccc3Br)c(=S)[nH]c12 | 23.9
CCn1cc(C(=O)O)c(=O)c2cc(F)c(N3CCNCC3)nc21 [ENOXACIN] | 1.2

Now from value to compound:

Papp at 2.5 h [×10⁻⁶ cm/s] | SMILES
15.7 | CNCCCN1c2ccccc2CCc2ccccc21 [DESIPRAMINE]
23.8 | S=c1[nH]c2ccccc2c(=S)n1-c1ccccc1
1.7 | Cn1c(=O)c2c(ncn2C)n(C)c1=O [CAFFEINE]

Test system: Cerebral cortex neuron
Assay: Antiinflammatory activity against E18 rat primary cortical neurons assessed as inhibition of […] at 30 uM […] measured after 24 hrs by Griess reaction
Format: functional, cell-based
Outline: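 Rat E18 cortical neurons, plated on poly-lysine/gelatin and kept in Neurobasal with B-27, used at 7 days in culture. They were exposed for 24 h, with or without inhibitor, to cell-free supernatant from LPS-stimulated primary microglia. Nitrite in the medium was measured by Griess reaction. Means ± SD of three independent experiments.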

SMILES | Activity
Cc1cccc2c(=O)n(-c3ccccc3Br)c(=S)[nH]c12 | Active
S=c1[nH]c2ccccc2c(=S)n1-c1ccccc1 | Active
O=c1c2ccccc2[nH]c(=S)n1-c1ccccc1 | Active
